Results from ChEMBL document CHEMBL6092177, “Applying molecular hybridization to design a new class of pyrazolo[3,4-d]pyrimidines as Src inhibitors active in hepatocellular carcinoma” (Eur J Med Chem, 2024).
Converted amounts (≈) assume the structure as drawn. The source made the active and inactive calls. The rule behind the calls is not given here.

How the values were obtained:
[1] = Stability in human plasma measured after 24 hrs by UV-LC/MS analysis; type: ADME, cell-free; conditions: read-out: Stability
[2] = tested on: Huh-7; assay: Antiproliferative activity against human Huh-7 cells assessed as cell growth inhibition measured at 24 hrs by MTT assay; conditions: Huh-7, 24 h
[3] = Metabolic stability in human liver microsome measured after 1 hr in presence of NADPH by UV/LC-MS analysis; type: ADME; conditions: liver microsomes, read-out: Stability
How it was run: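 Compound incubated with HLM (0.2 mg/mL) and NADPH (in 48 mM MgCl2) in 10 mM PBS pH 7.4 at 37 °C for 60 min with shaking. Stopped with cold ACN, centrifuged, dried under N2 and quantified by UV/LC-MS for % unmetabolized.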

[4] = Permeability of the compound in PBS buffer at pH 7.4 assessed as membrane retention rate by PAMPA method; type: ADME
How it was run: (§1)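 PAMPA: DMSO stock diluted 1:1 with 10 mM PBS pH 7.4 as donor, through filter coated with 1% phosphatidylcholine in dodecane. Acceptor DMSO/PBS 1:1; incubated at rt for 4 h with gentle shaking. Both compartments quantified by LC-UV-MS to give Papp and % membrane retention; three independent experiments in triplicate.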

[5] = tested on: Huh-7; assay: Antiproliferative activity against human Huh-7 cells assessed as cell growth inhibition measured at 72 hrs by MTT assay; conditions: Huh-7, 72 h
[6] = Apparent permeability of compound in PBS buffer at pH 7.4 incubated for 4 hrs by LC-UV-MS analysis; type: ADME; conditions: not told; how it was run: as §1
[7] = Stability in human plasma assessed as half life measured up to 24 hrs by UV-LC/MS analysis; type: ADME, cell-free
[8] = tested on: Huh-7; assay: Antiproliferative activity against human Huh-7 cells assessed as cell growth inhibition measured at 48 hrs by MTT assay; conditions: Huh-7, 48 h
[9] = tested on: HepG2; assay: Antiproliferative activity against human HepG2 cells assessed as cell growth inhibition measured at 72 hrs by MTT assay; conditions: HepG2, 72 h
[10] = Thermodynamic solubility of compound by LC-MS/MS analysis; type: physicochemical; conditions: read-out: Therm_solubility
How it was run: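 Thermodynamic solubility: solubilized compound quantified in triplicate by LC-MS/MS on a C18 column with water/ACN gradient, both with 0.1% formic acid. Calibration from DMSO standards 0.1–100 µM; LoQ below 0.01 µM.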

[11] = tested on: HepG2; assay: Antiproliferative activity against human HepG2 cells assessed as cell growth inhibition measured at 48 hrs by MTT assay; conditions: HepG2, 48 h
[12] = tested on: HepG2; assay: Antiproliferative activity against human HepG2 cells assessed as cell growth inhibition measured at 24 hrs by MTT assay; conditions: HepG2, 24 h
[13] = Cytotoxicity against human HEK293 cells assessed as reduction in cell proliferation incubated for 72 hrs by MTT assay; type: toxicity, cell-based
[14] = Cytotoxicity against human HaCaT cells assessed as reduction in cell proliferation incubated for 24 hrs by MTT assay; type: toxicity, cell-based
[15] = Cytotoxicity against human HEK293 cells assessed as reduction in cell proliferation incubated for 24 hrs by MTT assay; type: toxicity, cell-based
[16] = Cytotoxicity against human HaCaT cells assessed as reduction in cell proliferation incubated for 48 hrs by MTT assay; type: toxicity, cell-based
[17] = Inhibition of Abl (unknown origin)
[18] = Cytotoxicity against human HEK293 cells assessed as reduction in cell proliferation incubated for 48 hrs by MTT assay; type: toxicity, cell-based
[19] = Cytotoxicity against human HaCaT cells assessed as reduction in cell proliferation incubated for 72 hrs by MTT assay; type: toxicity, cell-based
[20] = tested on: HepG2; assay: Induction of cell cycle arrest in human HepG2 cells assessed as accumulation of cells at G2/M phase incubated for 72 hrs by FACScan flow cytometer analysis relative to control; type: functional
How it was run: (§2)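 HepG2 treated about 2 µM for 72 h. DNA content measured by FACScan flow cytometry, red fluorescence through a 563–607 nm bandpass (FL2), 10^4 cells/sample. Phase percentages are means ± SD of three independent experiments in triplicate vs control.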

[21] = tested on: HepG2; assay: Induction of cell cycle arrest in human HepG2 cells assessed as decrease in accumulation of G0/G1 phase incubated for 72 hrs by FACScan flow cytometer analysis relative to control; type: functional; design: scale not given: the % may be the effect or the level left; how it was run: as §2
[22] = tested on: HepG2; assay: Induction of cell cycle arrest in human HepG2 cells assessed as accumulation of cells at S phase incubated for 72 hrs by FACScan flow cytometer analysis relative to control; type: functional; how it was run: as §2
[23] = tested on: HepG2; assay: Antiproliferative activity against human HepG2 cells assessed as cell viability at 0.1 to 1 uM preincubated for 24 hrs followed by 48 hrs drug-free treatment by MTT assay; type: functional; conditions: dose 0.1-1 µM
How it was run: (§3)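 HepG2 exposed to 0.1–100 µM for 24 h (or 48 h), then washed with PBS and kept 48 h (or 24 h) in drug-free DMEM with 10% FBS. Viability by MTT. Means ± SD of three independent experiments in triplicate; ANOVA with Tukey test.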

[24] = tested on: HepG2; assay: Inhibition of cell colony formation in human HepG2 cells assessed as reduction in clonogenic survival at 0.5 uM incubated for 10 days by crystal violet staining based assay; type: functional; conditions: HepG2, 240 h, time 10 day
How it was run: (§4)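 HepG2 at 1000 cells/dish in DMEM with 10% FBS, exposed to 0.25, 0.5, 1 or 2 µM for 10 days. Colonies (>50 cells) fixed with methanol, stained with 0.5% crystal violet and counted. Three independent experiments in triplicate; unpaired t-test vs untreated.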

[25] = tested on: HepG2; assay: Antiproliferative activity against human HepG2 cells assessed as inhibition of cell growth at 0.1 to 1 uM incubated for 24 hrs by MTT assay; type: functional, cell-based; conditions: dose 0.1-1 µM; how it was run: as §3
[26] = tested on: HepG2; assay: Antiproliferative activity against human HepG2 cells assessed as inhibition of cell growth at 10 to 100 uM preincubated for 24 hrs followed by 48 hrs drug-free treatment by MTT assay; type: functional, cell-based; conditions: dose 10-100 µM; how it was run: as §3
[27] = tested on: HepG2; assay: Inhibition of cell migration in human HepG2 cells assessed as wound closure at 0.25 uM measured at 72 hrs by T-sratch assay; conditions: HepG2, 72 h
[28] = tested on: HepG2; assay: Induction of cell cycle arrest in human HepG2 cells assessed as accumulation of hypodiploid cells at sub G0/G1 phase incubated for 72 hrs by FACScan flow cytometer analysis relative to control; type: functional; how it was run: as §2
[29] = tested on: HepG2; assay: Inhibition of cell colony formation in human HepG2 cells assessed as reduction in clonogenic survival at 1 to 2 uM incubated for 10 days by crystal violet staining based assay; type: functional; conditions: dose 1-2 µM, time 10 day; how it was run: as §4

SMILES	remaining at 24 h [1]	IC50 [2]	remaining at 1 h [3]	membrane retention [4]	IC50 [5]	Papp at 4 h [6]	IC50 [8]	IC50 [9]	solubility thermodynamic [10]	IC50 [11]	IC50 [12]	further results
Cn1ncc2c(Nc3ncc(C(=O)Nc4ccccc4)s3)nc(SCCN3CCOCC3)nc21	98.3%	67.6 µM	99.8%	16.49%	14 µM	1.61 ×10⁻⁶ cm/s	33.5 µM	7.9 µM	< 0.01 µg/mL	–	–	half-life [7]: > 24 h
O=C(Nc1cccc(O)c1)c1cnc(Nc2ncnc3c2cnn3CC(Cl)c2ccccc2)s1 (stereo not given)	> 100%	–	> 100%	6.1%	11.1 µM	0.14 ×10⁻⁶ cm/s	22 µM	3.19 µM	< 0.01 µg/mL	5.06 µM	87.1 µM	–
Cn1ncc2c(Nc3ncc(C(=O)Nc4cc(O)ccc4Br)s3)nc(SCCN3CCOCC3)nc21	99.5%	26.5 µM	> 100%	0.51%	7.21 µM	< 0.1 ×10⁻⁶ cm/s	13.7 µM	1.55 µM	< 0.01 µg/mL	7.31 µM	12 µM	–
Cc1nc(Nc2ncc(C(=O)Nc3c(C)cccc3Cl)s2)cc(N2CCN(CCO)CC2)n1 [DASATINIB ANHYDROUS]	–	37.5 µM	–	–	12.7 µM	–	16.3 µM	7.75 µM	–	9.54 µM	23.5 µM	CC50 at 72 h [13]: 0.78 µM; CC50 at 24 h [14]: 20.4 µM; CC50 at 24 h [15]: 5.4 µM; CC50 at 48 h [16]: 1.35 µM; IC50 [17]: 0.0006 µM; CC50 at 48 h [18]: 0.89 µM; CC50 at 72 h [19]: 0.22 µM
Cc1ccc(O)cc1NC(=O)c1cnc(Nc2nc(SCCN3CCOCC3)nc3c2cnn3C)s1	> 100%	54.7 µM	> 100%	19%	10.3 µM	< 0.1 ×10⁻⁶ cm/s	28.8 µM	2.47 µM	< 0.01 µg/mL	13.9 µM	59.6 µM	Activity [20]: 38.5%; CC50 at 72 h [13]: 5.23 µM; CC50 at 24 h [14]: 92.8 µM; Activity [21]: 10.4%; Activity [22]: 25.2%; Activity [23]: 15%; CC50 at 24 h [15]: 18.5 µM; CC50 at 48 h [16]: 22.8 µM; inhibition at 0.5 µM [24]: 40%; Activity [25]: Active; CC50 at 48 h [18]: 6.9 µM; Activity [26]: inactive; wound closure % at 0.25 µM [27]: ~70%; Activity [28]: 44.1%; CC50 at 72 h [19]: 3.27 µM; Activity [29]: 24%
O=C(Nc1ccccc1)c1cnc(Nc2ncnc3c2cnn3CC(Cl)c2ccccc2)s1 (stereo not given)	88.5%	–	99%	8.36%	15.3 µM	12 ×10⁻⁶ cm/s	21.2 µM	3.7 µM	< 0.01 µg/mL	7.46 µM	–	–
Cn1ncc2c(Nc3ncc(C(=O)Nc4cccc(O)c4)s3)nc(SCCN3CCOCC3)nc21	–	–	99.4%	3.1%	–	0.1 ×10⁻⁶ cm/s	–	> 50 µM	0.03 µg/mL (≈ 0.0585 µM)	> 50 µM	> 50 µM	–
Cn1ncc2c(Nc3ncc(C(=O)Nc4cccc(O)c4)s3)nc(NCCO)nc21	94.5%	–	> 100%	7.28%	26.1 µM	< 0.1 ×10⁻⁶ cm/s	48.8 µM	6.52 µM	0.01 µg/mL (≈ 0.0234 µM)	–	–	–
